This is a sample that favours compounds with a hit; in the whole collection about 2.5% have one here.
SENP1 FRET inh: human SENP1 catalytic domain inhibitors, primary screen, biochemical, FRET, uHTS; Sentrin-specific protease 1 (Homo sapiens), Q9P0U3; recombinant SENP1 catalytic domain, CyPet-SUMO1-YPet FRET cleavage; inhibition, % at 10 µM; 360,000 tested, 0.21% active; AID 624204, 2012;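 active = inhibition at least 30% at 10 µM, raw YFP signal under a set limit, fluorescence ratio 0.5 to 1.5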;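 also: 0% = enzyme with DMSO and 100% = no enzyme wells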
Target sequence (Q9P0U3 419-644 limits assumed): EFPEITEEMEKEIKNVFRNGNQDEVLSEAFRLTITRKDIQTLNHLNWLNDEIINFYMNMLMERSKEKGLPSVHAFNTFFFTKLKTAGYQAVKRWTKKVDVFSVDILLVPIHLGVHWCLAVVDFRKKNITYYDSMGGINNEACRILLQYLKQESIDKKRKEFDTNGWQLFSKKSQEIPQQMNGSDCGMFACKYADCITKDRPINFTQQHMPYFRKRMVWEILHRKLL
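material = recombinant human SENP1 catalytic domain, His6-tagged | quantity = 20 pM enzyme | reagent = 25 nM SUMO1 FRET substrate | compound dosing = 10 µM single point, 0.5% DMSO | timing = 50 min enzyme reaction, room temperature, light-protected | detection = FRET, CFP and YFP emission | control set = no-enzyme low, enzyme-DMSO high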
SENP8 block-1: human SENP8 protease inhibitors, primary screen, biochemical, fluorescence, Nedd8 protein substrate, uHTS | recombinant SENP8 | inhibition, % at 20 µM | 360,000 tested, 0.64% active | AID 602440, 2012; in the data active = inhibition mostly above about 40%, no sharp cut-off; inactive = mostly below about 27%
Target sequence (Q96LD8 whole entry, looked up): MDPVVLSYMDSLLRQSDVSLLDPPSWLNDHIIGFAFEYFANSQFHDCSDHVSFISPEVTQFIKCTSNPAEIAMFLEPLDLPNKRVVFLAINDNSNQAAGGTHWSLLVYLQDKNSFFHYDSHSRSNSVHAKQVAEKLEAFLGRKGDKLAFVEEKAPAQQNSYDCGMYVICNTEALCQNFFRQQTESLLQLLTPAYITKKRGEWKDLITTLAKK
SENP6 inh: SENP6 protease inhibitors, primary screen, biochemical, luminescence, uHTS; Sentrin-specific protease 6 (Homo sapiens), Q9GZR1; Recombinant SENP6 catalytic domain, aminoluciferin luminescence; inhibition, % at 10 µM; 330,000 tested, 1.8% active;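 active = inhibition above about 50% at the single tested dose, limit read from the data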;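 also: plate controls were DMSO wells with enzyme for no effect and DMSO wells lacking enzyme for full effect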
SENP8 block-2: SENP8 protease inhibitors, primary screen, biochemical, luminescence; 330,000 tested, 1.2% active; inhibition, % at 10 µM; AID 2540, 2010; Sentrin-specific protease 8 (Homo sapiens), Q96LD8; purified SENP8, Z-RLRGG-aminoluciferin cleavage; in the data active = inhibition above about 50%
SENP7 inh: SENP7 protease inhibitors, primary screen, biochemical, luminescence, uHTS; recombinant SENP7, Z-RLRGG-aminoluciferin luminescence, 40 min; inhibition, % at 5 µM; 330,000 tested, 1.5% active;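 active = inhibition above about 50% at the single test dose, limit read from the data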;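 also: plate controls were DMSO with enzyme for no effect and no enzyme buffer wells for full effect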
SENP1 conf: human SENP1 catalytic domain inhibitors, confirmation, biochemical, FRET endpoint, single concentration; shares compounds with SENP1 FRET inh; recombinant SENP1, CyPet-SUMO1-YPet FRET cleavage; inhibition, % at 10 µM; 520 tested, 34% active; AID 651678, 2012; in the data active = inhibition mostly above about 35%, no sharp cut-off; inactive = mostly below about 32%;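 also: 0% = enzyme with DMSO and 100% = no enzyme control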
SENP1 kinetic: human SENP1 catalytic domain inhibitors, confirmation, biochemical, kinetic FRET, single concentration | 520 tested, 26% active | AID 651690, 2012 | shares compounds with SENP1 FRET inh | inhibition, % at 10 µM | recombinant SENP1, CyPet-SUMO1-YPet FRET kinetic cleavage; in the data active = inhibition mostly above about 32%, no sharp cut-off; inactive = mostly below about 29%;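 also: 0% = DMSO with enzyme and 100% = no enzyme substrate only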
Active calls of the source: *; ! = not confirmed by another sample.

Results for CCOC(=O)c1c(C#N)c(SCC(=O)Nc2ccc(OC)cc2)nc2c1CN(CC)CC2 ?
SENP1 FRET inh: 40*; SENP8 block-1: -2; SENP6 inh: 10; SENP8 block-2: 4; SENP7 inh: 1; SENP1 conf: 20; SENP1 kinetic: 11

What do the screens show for `O=C(Nc1ccc2oc(-c3cccc4ccccc34)nc2c1)c1ncn[nH]1`?
SENP1 FRET inh: -2; SENP8 block-1: inactive; SENP6 inh: -16; SENP8 block-2: -11; SENP7 inh: -1

What do the screens show for `Clc1ccc(/C=N/Nc2nnc(Cl)c3ccccc23)cc1`?
SENP1 FRET inh: 0; SENP8 block-1: 14; SENP6 inh: -20; SENP8 block-2: -8; SENP7 inh: 22

Results for O=C(C[n+]1cccc2ccccc21)c1ccc(Br)cc1 ?
SENP1 FRET inh: 57*; SENP8 block-1: -44; SENP6 inh: -4; SENP8 block-2: -4; SENP7 inh: 3; SENP1 conf: 5; SENP1 kinetic: 11

How did O=C(C[C@@H]1C/C=C\CC[C@H](Cc2ccc(F)cc2)C(=O)OC[C@@H]2CCCN2C1=O)N[C@H](CO)Cc1ccccc1 do in these assays?
SENP1 FRET inh: 3; SENP8 block-1: -2; SENP6 inh: 17; SENP8 block-2: -3; SENP7 inh: 10

How did COc1ccc(NC(=O)CCC(=O)c2ccc(-c3ccccc3)cc2)cc1 do in these assays?
SENP1 FRET inh: 40*; SENP8 block-1: -2; SENP6 inh: -7; SENP8 block-2: -10; SENP7 inh: -3; SENP1 conf: -1; SENP1 kinetic: -6

Results for Nc1ccc2oc(-c3cc(Br)ccc3Cl)nc2c1 ?
SENP1 FRET inh: -23; SENP8 block-1: -100; SENP6 inh: 11; SENP8 block-2: -1; SENP7 inh: 8

What do the screens show for `CCCCN(C)CCNC(=O)CCn1nc(-c2ccc(Cl)cc2)ccc1=O`?
SENP1 FRET inh: -1; SENP8 block-1: 15; SENP6 inh: -8; SENP8 block-2: -1; SENP7 inh: 0

Results for COc1ccc(C(=O)Nc2nnc(Cc3ccccc3)s2)c(OC)c1 ?
SENP1 FRET inh: 0; SENP8 block-1: 3; SENP6 inh: -10; SENP8 block-2: -4; SENP7 inh: -4

What do the screens show for `Cc1ccc(C(=O)C[n+]2cccc3ccccc32)cc1`?
SENP1 FRET inh: 30*; SENP8 block-1: -71; SENP6 inh: -10; SENP8 block-2: -4; SENP7 inh: -1; SENP1 conf: 14; SENP1 kinetic: 16

How did Cc1nc2ccc(NS(=O)(=O)c3ccc(F)cc3F)cc2s1 do in these assays?
SENP1 FRET inh: 58*; SENP8 block-1: -11; SENP6 inh: -13; SENP8 block-2: 4; SENP7 inh: 4; SENP1 conf: 37*; SENP1 kinetic: 29

Results for Cc1c(/C=N/Nc2ccc([N+](=O)[O-])cn2)c2ccccc2n1Cc1ccccc1 ?
SENP1 FRET inh: 63*; SENP8 block-1: 22; SENP6 inh: 0; SENP8 block-2: 2; SENP7 inh: 5; SENP1 conf: 7; SENP1 kinetic: 9

How did O=c1[nH]ncc2c3ccccc3n(Cc3cccc(Cl)c3)c12 do in these assays?
SENP1 FRET inh: 86*; SENP8 block-1: -18; SENP6 inh: -3; SENP8 block-2: -3; SENP7 inh: -6; SENP1 conf: 106*; SENP1 kinetic: 62*

What do the screens show for `COCCCN(Cc1cc(OC)c(OC)c(OC)c1)C(=S)Nc1cccc(Cl)c1`?
SENP1 FRET inh: 14; SENP8 block-1: 12

How did N#C/C(C(=O)NCCc1ccccc1)=C1/N=C(NC(=O)c2cccs2)c2ccccc21 do in these assays?
SENP1 FRET inh: 36*; SENP8 block-1: -22; SENP6 inh: -1; SENP8 block-2: 1; SENP7 inh: 1; SENP1 conf: -27; SENP1 kinetic: 5

How did Clc1ccccc1N=Nc1ccccn1 do in these assays?
SENP1 FRET inh: 58*; SENP8 block-1: 57*; SENP1 conf: 11; SENP1 kinetic: 13

What do the screens show for `O=C(Oc1ccc(-c2cnc3ccccc3n2)cc1)c1cccc([N+](=O)[O-])c1`?
SENP1 FRET inh: 1; SENP8 block-1: -64; SENP6 inh: 24; SENP8 block-2: 14; SENP7 inh: 1

Results for O=C1NC(=S)SC1=Cc1cc(Br)ccc1O ?
SENP1 FRET inh: 32*; SENP8 block-1: 25; SENP1 conf: 96*; SENP1 kinetic: 52*

What do the screens show for `CCC(=O)Nc1ccc(NC(=O)c2cccc(OC)c2)nc1`?
SENP1 FRET inh: -2; SENP8 block-1: 21; SENP6 inh: 42; SENP8 block-2: 11; SENP7 inh: 41

How did CN(c1ccccc1)S(=O)(=O)c1cccc(NS(=O)(=O)c2cccc(C(=O)O)c2)c1 do in these assays?
SENP1 FRET inh: 0; SENP8 block-1: 3; SENP6 inh: -13; SENP8 block-2: -6; SENP7 inh: -1

How did CCN1/C(=C\C=C2\C(=O)N(c3ccccc3)C(=S)N2C)Sc2ccccc21 do in these assays?
SENP1 FRET inh: 35*; SENP8 block-1: 20; SENP1 conf: -3; SENP1 kinetic: 0

Results for COc1cccc(C2C3=C(N=c4s/c(=C\c5cccc(O)c5)c(=O)n42)c2ccccc2CC3)c1OC (stereo not given) ?
SENP1 FRET inh: 50*; SENP8 block-1: -2; SENP6 inh: -22; SENP8 block-2: -6; SENP7 inh: -7; SENP1 conf: 26; SENP1 kinetic: 17

Results for CN(CCc1ccccc1)C1CCCN(S(=O)(=O)N(C)C)C1 (stereo not given) ?
SENP1 FRET inh: 12; SENP8 block-1: -27; SENP6 inh: 5; SENP8 block-2: 3; SENP7 inh: -9

What do the screens show for `CN1/C(=C/C=C(C#N)C#N)C=Cc2ccccc21`?
SENP1 FRET inh: 97*; SENP8 block-1: 22; SENP6 inh: -15; SENP8 block-2: -1; SENP7 inh: 11; SENP1 conf: 9; SENP1 kinetic: 9

Bioassay records deposited in PubChem BioAssay by Sanford-Burnham Center for Chemical Genomics.
